Sampled rows, rich in hits. Any-hit rate of the full collection: about 3.9%.
SR-BI uptake up: activators of SR-BI mediated HDL lipid uptake; CHO ldlA[mSR-BI] cells, DiI-HDL uptake fluorescence, 3 h; 100 = double the neutral-control signal; activation, % at 12.5 µM; 320,000 tested, 0.096% active;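 active means mean replicate activation of at least 60% and every replicate at or above 60%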;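 further: 0% = median plate neutral-control signal and 100% = twice that signal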
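Assay system: LDL receptor-deficient CHO ldlA cells overexpressing murine SR-BI / Medium: BSA-supplemented, HEPES-buffered Ham's F12, pH 7.4 / Probe or stimulus: DiI-labelled HDL at 10 µg/mL final / Timing: compound with DiI-HDL co-incubation, 3 h at 37 °C / Technique: bottom-read cell fluorescence after medium removal, ex 550/em 595 nm / Measure: HDL uptake via cellular fluorescence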
ABCB6 inh MLPCN: human ABCB6 transporter inhibition; Q9NP58; K562-ABCB6 porphyrin accumulation, flow cytometry, 1 h; active compounds read low; fluorescence ratio to DMSO, % at 10 µM; 360,000 tested, 0.19% active; AID 602162;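 active means fluorescence ratio to DMSO below 75%, the collection mean minus 3 SD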;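 further: signal is porphyrin accumulated inside mitochondria; 100% equals median channel fluorescence of DMSO control wells; lower ratio means ABCB6 inhibition with less porphyrin fluorescence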
Target sequence (Q9NP58 whole entry, looked up): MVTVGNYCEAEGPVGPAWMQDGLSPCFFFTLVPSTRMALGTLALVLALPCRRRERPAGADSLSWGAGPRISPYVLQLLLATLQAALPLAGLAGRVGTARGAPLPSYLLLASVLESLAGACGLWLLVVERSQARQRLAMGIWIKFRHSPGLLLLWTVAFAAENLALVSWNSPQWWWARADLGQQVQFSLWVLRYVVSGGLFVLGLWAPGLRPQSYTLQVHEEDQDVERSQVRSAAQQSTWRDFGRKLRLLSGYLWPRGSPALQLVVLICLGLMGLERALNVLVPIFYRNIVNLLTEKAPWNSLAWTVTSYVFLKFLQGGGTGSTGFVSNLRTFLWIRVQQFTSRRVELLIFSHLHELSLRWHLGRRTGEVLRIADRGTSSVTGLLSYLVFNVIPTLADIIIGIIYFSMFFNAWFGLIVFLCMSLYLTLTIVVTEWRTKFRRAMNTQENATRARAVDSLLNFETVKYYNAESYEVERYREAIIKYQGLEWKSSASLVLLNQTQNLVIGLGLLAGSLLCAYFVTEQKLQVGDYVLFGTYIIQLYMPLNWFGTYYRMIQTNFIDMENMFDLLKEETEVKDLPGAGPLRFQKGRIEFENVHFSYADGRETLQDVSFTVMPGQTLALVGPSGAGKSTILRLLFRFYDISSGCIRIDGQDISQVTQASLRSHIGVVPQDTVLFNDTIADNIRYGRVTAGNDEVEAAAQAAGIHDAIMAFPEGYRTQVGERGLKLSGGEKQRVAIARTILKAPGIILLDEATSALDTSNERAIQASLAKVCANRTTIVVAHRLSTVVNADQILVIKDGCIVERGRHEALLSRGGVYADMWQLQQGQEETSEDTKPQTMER
HIF activator: HIF pathway transcriptional activation; U2OS HRE-luciferase reporter, luminescence; normalized: DMSO 0%, desferrioxamine 100%; activation, % at 7.5 µM (by protocol); 300,000 tested, 0.32% active; AID 1910;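 active means mean activation of at least 10% of the iron chelator positive control signal, with at least half of replicates also reaching 10%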
SR-BI HDL uptake: blocks mouse SR-BI lipid uptake from DiI-HDL; Q61009; ldlA[mSR-BI] CHO cells, DiI-HDL uptake fluorescence, 3 h; inhibition, % at 12.5 µM; 320,000 tested, 0.96% active;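 active means mean replicate inhibition of at least 70% and a set share of replicates each scoring 70 or more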;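 further: 0% = median of neutral control wells and 100% = median of positive control wells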
GAA850 FXN act: increases GAA850 frataxin promoter reporter activity | HEK293 lucGAA850 FXN promoter luciferase reporter, 24 h; percent of 10 µM SAHA response | activation, % at 6 µM | 360,000 tested, 0.56% active;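 active means activation above the average of all compounds screened plus 3 SD, cutoff fixed separately per campaign, cut at about 7.5% in these data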;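 further: 0% = DMSO wells and 100% = 10 µM SAHA wells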
AHR act: human AHR activation. P35869. AHR-responsive luciferase reporter cells, luminescence. activation, % at 5 µM. 320,000 tested, 2.5% active. AID 2796; in the data active means activation above about 47%;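 further: 0% = vehicle wells and 100% = reference agonist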
An asterisk follows results filed as active.

`CCOc1ccc(C(=O)Nc2cc(C)on2)cc1` gave SR-BI uptake up -1.1, ABCB6 inh MLPCN 101.0, HIF activator 1.1, SR-BI HDL uptake 1.1, GAA850 FXN act 4.0 and AHR act 7.8.
`CC(=O)Nc1ccc(S(=O)(=O)N(C)CC(=O)OC(C)C(=O)NC2CCCC2)cc1` (centres undefined) gave SR-BI uptake up 15.6, ABCB6 inh MLPCN 94.0, HIF activator -0.1, SR-BI HDL uptake -15.6, GAA850 FXN act -1.1 and AHR act -0.7.
`COc1ccc(-c2nn3c(-c4cccc(C)c4)nnc3s2)cc1OC` gave SR-BI uptake up -49.2, ABCB6 inh MLPCN 94.0, HIF activator -0.3, SR-BI HDL uptake 49.2, GAA850 FXN act 4.5 and AHR act 14.2.
Cc1[nH]c(=S)[nH]c(=O)c1CCC1OCCO1 was read as SR-BI uptake up -15.3, ABCB6 inh MLPCN 94.0, HIF activator 0.9, SR-BI HDL uptake 15.3, GAA850 FXN act 3.9 and AHR act 0.6.
COc1ccccc1-c1sc2ccccc2c1-c1ccc2c(c1)OCO2 was read as SR-BI uptake up -63.4, ABCB6 inh MLPCN 98.0, HIF activator 0.4, SR-BI HDL uptake 63.4, GAA850 FXN act 2.3 and AHR act 32.8.
For CC(C)/C=C1\CCc2c([nH]c3ccccc23)C1=O the results were SR-BI uptake up -2.9, ABCB6 inh MLPCN 97.0, HIF activator 1.4, SR-BI HDL uptake 2.9, GAA850 FXN act 1.5 and AHR act 56.7*.
Screening Cc1ccc(C(=O)COc2nc(C)cc(C)c2C#N)cc1 returned SR-BI uptake up -1.5, ABCB6 inh MLPCN 91.0, HIF activator 0.2, SR-BI HDL uptake 1.5, GAA850 FXN act -1.0 and AHR act 45.9.
For Cc1ccc(Nc2nc(Cl)nc(N(C)C#N)n2)cc1 the results were SR-BI uptake up -7.2, ABCB6 inh MLPCN 89.0, HIF activator 0.0, SR-BI HDL uptake 7.2, GAA850 FXN act 0.7 and AHR act 54.7*.
`CCOC(=O)c1cc2nc(Nc3ccc(OC)cc3)sc2s1` gave SR-BI uptake up -72.3, ABCB6 inh MLPCN 134.0, HIF activator 0.9, SR-BI HDL uptake 72.3*, GAA850 FXN act 1.3 and AHR act 7.5.
Screening Clc1cccc(-c2csc(Nc3cccnc3)n2)c1 returned SR-BI uptake up -9.4, ABCB6 inh MLPCN 95.0, HIF activator 1.7, SR-BI HDL uptake 9.4, GAA850 FXN act 6.1 and AHR act 41.1.
`C=CCc1cccc(/C=N/NC(=O)CNc2ccccc2OC)c1O` gave SR-BI uptake up -17.0, ABCB6 inh MLPCN 98.0, HIF activator 1.1, SR-BI HDL uptake 17.0, GAA850 FXN act 2.3 and AHR act 61.2*.
For Nc1c(C(=O)N2CCOCC2)sc(=S)n1-c1ccccc1 the results were SR-BI uptake up -2.4, ABCB6 inh MLPCN 93.0, HIF activator 0.1, SR-BI HDL uptake 2.4, GAA850 FXN act -2.5 and AHR act 1.3.
For COc1ccccc1NC(=O)c1ccc(NC(=O)COC(=O)CC(NC(=O)c2ccccc2Cl)c2ccccc2)cc1 (centres undefined) the results were SR-BI uptake up -80.7, ABCB6 inh MLPCN 103.0, HIF activator -0.3, SR-BI HDL uptake 80.7*, GAA850 FXN act -2.0 and AHR act 8.7.
Cc1cccc(C)c1NC1=NC(=S)N(c2ccccc2)C12CCOC(C)(C)C2 (centres undefined) was read as SR-BI uptake up -46.4, ABCB6 inh MLPCN 101.0, HIF activator 0.1, SR-BI HDL uptake 46.4, GAA850 FXN act -1.4 and AHR act 0.9.
`O=C(CNC(=O)c1ccccc1Cl)N/N=C/c1ccc2c(c1)OCO2` gave SR-BI uptake up 0.5, ABCB6 inh MLPCN 98.0, HIF activator -9.5, SR-BI HDL uptake -0.5, GAA850 FXN act -1.2 and AHR act 10.2.
`CC1CN(CCC(=O)Nc2ccc3c(c2)OCO3)CC(C)O1` (centres undefined) gave SR-BI uptake up -80.1, ABCB6 inh MLPCN 101.0, HIF activator 0.0, SR-BI HDL uptake 80.1*, GAA850 FXN act -0.2 and AHR act 4.5.
